According to ChEMBL document CHEMBL2021927, “Synthesis and evaluation of the cytotoxicities of tetraindoles: observation that the 5-hydroxy tetraindole (SK228) induces G₂ arrest and apoptosis in human breast cancer cells” (J Med Chem, 2012):

Experiments:
[1] = test system: MCF7; test: Growth inhibition of human MCF7 cells after 48 hrs by MTT assay; assay type: functional, cell-based; details: MCF7, 48 h
[2] = test system: MDA-MB-231; test: Growth inhibition of human MDA-MB-231 cells after 48 hrs by MTT assay; assay type: functional, cell-based; details: MDA-MB-231, 48 h
[3] = test system: MDA-MB-231; test: Growth inhibition of human MDA-MB-231 cells at 20 uM after 48 hrs by MTT assay; assay type: functional; details: MDA-MB-231, 48 h, read-out: GI
Procedure, shortened: (§1)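 MTT viability assay with 48 h exposure at a single 20 μM concentration. Result given as percent inhibition of cell growth; n = 3.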

[4] = test system: MCF7; test: Growth inhibition of human MCF7 cells at 20 uM after 48 hrs by MTT assay; assay type: functional; details: MCF7, 48 h, read-out: GI; procedure, shortened: as §1

Structure (SMILES)	IC50 [1] [µM]	IC50 [2] [µM]	inhibition of growth at 20 µM [3] [%]	inhibition of growth at 20 µM [4] [%]
c1ccc2c(C(c3ccc(C(c4c[nH]c5ccccc45)c4c[nH]c5ccccc45)s3)c3c[nH]c4ccccc34)c[nH]c2c1	> 20	> 20	36	34
Brc1ccc2[nH]cc(C(c3ccc(C(c4c[nH]c5ccccc45)c4c[nH]c5ccccc45)cc3)c3c[nH]c4ccc(Br)cc34)c2c1	> 20	> 20	8	17
Oc1ccc2[nH]cc(C(c3ccc(C(c4c[nH]c5ccc(O)cc45)c4c[nH]c5ccc(O)cc45)cc3)c3c[nH]c4ccccc34)c2c1 (stereo not drawn)	6.3	7.8		
c1ccc2c(C(c3ccc(C(c4c[nH]c5ccccc45)c4c[nH]c5ccccc45)cc3)c3c[nH]c4ccccc34)c[nH]c2c1	16.1	9.8		
Brc1ccc2[nH]cc(C(c3ccc(C(c4c[nH]c5ccc(Br)cc45)c4c[nH]c5ccc(Br)cc45)cc3)c3c[nH]c4ccc(Br)cc34)c2c1	> 20	> 20	5	25
c1ccc2c(Cc3c[nH]c4ccccc34)c[nH]c2c1 [ARUNDINE]	50	10		
c1ccc2c3c([nH]c2c1)Cc1c([nH]c2ccccc12)Cc1c([nH]c2ccccc12)Cc1c([nH]c2ccccc12)C3	1.3	1		
c1cc(C(c2c[nH]c3ccccc23)c2c[nH]c3ccccc23)cc(C(c2c[nH]c3ccccc23)c2c[nH]c3ccccc23)c1	> 20	24.3		32
c1ccc(C(c2c[nH]c3ccccc23)c2c[nH]c3ccccc23)c(Oc2ccccc2C(c2c[nH]c3ccccc23)c2c[nH]c3ccccc23)c1	> 20	> 20	8	48
Oc1ccc2[nH]cc(C(c3cccc(C(c4c[nH]c5ccc(O)cc45)c4c[nH]c5ccc(O)cc45)c3)c3c[nH]c4ccc(O)cc34)c2c1	17.8	> 20	0	
Nc1ccc2[nH]cc(C(c3ccc(C(c4c[nH]c5ccc(N)cc45)c4c[nH]c5ccc(N)cc45)cc3)c3c[nH]c4ccc(N)cc34)c2c1	> 20	> 20	35	25
N#Cc1ccc2[nH]cc(C(c3ccc(C(c4c[nH]c5ccc(C#N)cc45)c4c[nH]c5ccc(C#N)cc45)cc3)c3c[nH]c4ccc(C#N)cc34)c2c1	9.5	> 20	8	
Oc1ccc2[nH]cc(C(c3ccc(C(c4c[nH]c5ccccc45)c4c[nH]c5ccccc45)cc3)c3c[nH]c4ccccc34)c2c1 (stereo not drawn)	12.6	13.9		
Oc1ccc2[nH]cc(C(c3ccc(C(c4c[nH]c5ccccc45)c4c[nH]c5ccccc45)cc3)c3c[nH]c4ccc(O)cc34)c2c1	> 20	> 20	36	23
COc1ccc2[nH]cc(C(c3ccc(C(c4c[nH]c5ccc(OC)cc45)c4c[nH]c5ccc(OC)cc45)cc3)c3c[nH]c4ccc(OC)cc34)c2c1	> 20	> 20	3	43
c1ccc2c(C3CCCC(c4c[nH]c5ccccc45)(c4c[nH]c5ccccc45)C3)c[nH]c2c1 (stereo not drawn)	19.8	20.1		
Oc1ccc2c(C(c3ccc(C(c4c[nH]c5cc(O)ccc45)c4c[nH]c5cc(O)ccc45)cc3)c3c[nH]c4cc(O)ccc34)c[nH]c2c1	> 20	> 20	16	0
